Measurements as given in ChEMBL document CHEMBL4371099, “Bifunctional Duocarmycin Analogues as Inhibitors of Protein Tyrosine Kinases” (J Nat Prod, 2019).
Active and inactive are the calls of the source. The rule behind the calls is not given here.

Key:
MIA PaCa-2 [1] = assay: Cell cycle arrest in human MIAPaCa2 cells at 1 to 1000 nM after 24 hrs by propidium iodide staining based FACS analysis; assay type: functional
Summary of the method: (§1)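 Cells (1 × 10^6) seeded, incubated overnight, then exposed 24 h at 37 °C and 5% CO2 to increasing concentrations of compound (100 nM axitinib as VEGFR-2 control). Fixed in cold 70% ethanol, stained with propidium iodide for 30 min. DNA content read by flow cytometry, 10,000 gated events per sample. Sub-G1 fraction taken as apoptosis. Three independent experiments.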

CCRF-CEM [2] = assay: Cytotoxicity against human CCRF-CEM cells assessed as reduction in cell viability after 24 hrs by MTT assay; assay type: functional, cell-based
Summary of the method: (§2)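 Cancer lines or PBMC from healthy human donors seeded in 96-well plates. Exposed to various compound concentrations for 24 h at 37 °C, 5% CO2. MTT solution (5 mg/mL) then added and incubated 2 h more. IC50 obtained by nonlinear regression. Mean ± SD of three independent experiments.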

[3] = Cytotoxicity against human PBMC assessed as cell viability at 80 uM after 24 hrs by MTT assay relative to control; assay type: cell-based; details: read-out: Activity; summary of the method: as §2
ADR5000 cell line [4] = assay: Cytotoxicity against human CEM/ADR5000 cells assessed as reduction in cell viability after 24 hrs by MTT assay; assay type: functional, cell-based; details: ADR5000, 24 h; summary of the method: as §2
[5] = Selectivity index, ratio of IC50 for human PBMC to IC50 for human Jurkat cells; assay type: toxicity; details: PBMC versus Jurkat cells, read-out: Ratio IC50
Summary of the method: (§3)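 Selectivity index calculated as MTT IC50 in PBMC divided by MTT IC50 in the cancer line. Both values come from the 24 h MTT viability assay.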

[6] = biological target: T1, Tyrosine-protein kinase ABL2 (Homo sapiens, UniProt P42684); assay: Inhibition of recombinant human N-terminal GST/His6-tagged ABL2 (M1 to P650 residues) expressed in sf9 cells assessed as equivalents of test compound required to show 50% inhibition using Poly(Glu,Tyr) 4:1 as substrate after 60 mins in presence of [gamma33P]-ATP by scintillation counting method
T1 sequence (P42684 whole entry, the tested form may be a part): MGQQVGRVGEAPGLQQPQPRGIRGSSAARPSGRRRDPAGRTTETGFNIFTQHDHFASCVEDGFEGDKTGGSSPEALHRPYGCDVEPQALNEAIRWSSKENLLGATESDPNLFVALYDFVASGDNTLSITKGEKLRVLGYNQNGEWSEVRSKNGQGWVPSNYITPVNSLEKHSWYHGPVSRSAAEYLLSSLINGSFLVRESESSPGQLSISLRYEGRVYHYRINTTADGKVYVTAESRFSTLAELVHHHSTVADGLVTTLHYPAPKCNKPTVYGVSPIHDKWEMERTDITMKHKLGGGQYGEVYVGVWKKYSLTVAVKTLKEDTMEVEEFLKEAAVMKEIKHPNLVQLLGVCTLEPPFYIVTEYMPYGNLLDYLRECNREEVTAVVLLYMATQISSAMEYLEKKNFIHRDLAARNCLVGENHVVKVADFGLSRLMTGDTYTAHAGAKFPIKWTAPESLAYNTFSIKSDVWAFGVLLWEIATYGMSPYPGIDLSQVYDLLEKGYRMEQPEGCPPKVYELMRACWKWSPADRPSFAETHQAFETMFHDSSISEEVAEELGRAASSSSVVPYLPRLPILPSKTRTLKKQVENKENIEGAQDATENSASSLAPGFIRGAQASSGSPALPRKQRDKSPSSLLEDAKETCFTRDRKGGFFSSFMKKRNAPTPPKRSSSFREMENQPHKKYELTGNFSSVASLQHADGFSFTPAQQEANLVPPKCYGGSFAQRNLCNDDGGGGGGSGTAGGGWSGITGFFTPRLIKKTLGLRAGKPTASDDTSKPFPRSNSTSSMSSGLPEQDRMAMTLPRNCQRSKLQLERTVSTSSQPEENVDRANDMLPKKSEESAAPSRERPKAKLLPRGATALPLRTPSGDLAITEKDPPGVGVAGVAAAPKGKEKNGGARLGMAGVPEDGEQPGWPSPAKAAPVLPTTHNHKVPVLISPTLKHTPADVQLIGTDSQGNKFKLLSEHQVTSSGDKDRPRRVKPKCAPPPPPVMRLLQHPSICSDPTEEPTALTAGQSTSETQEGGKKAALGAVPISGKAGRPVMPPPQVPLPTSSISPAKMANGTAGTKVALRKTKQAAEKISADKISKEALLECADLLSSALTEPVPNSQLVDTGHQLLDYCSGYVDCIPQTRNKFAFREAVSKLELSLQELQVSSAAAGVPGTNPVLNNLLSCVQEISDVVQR
Summary of the method: (§4)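 Radiometric 33PanQinase assay using recombinant human kinases from Sf9 or E. coli, purified by affinity chromatography. ATP at the apparent Km, plus [γ-33P]-ATP. Compound tested at 1−10 000 nM, 1% DMSO. Incubated 60 min at 30 °C, stopped with 2% H3PO4, 33Pi incorporation counted by scintillation.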

[7] = biological target: T2, Vascular endothelial growth factor receptor 3 (Homo sapiens, UniProt P35916); assay: Inhibition of recombinant human N-terminal GST/His6-tagged VEGFR3 (N799 to R1298 residues) expressed in sf9 cells using Poly(Glu,Tyr) 4:1 as substrate after 60 mins in presence of [gamma33P]-ATP by scintillation counting method; summary of the method: as §4
T2 sequence (P35916 whole entry, the tested form may be a part): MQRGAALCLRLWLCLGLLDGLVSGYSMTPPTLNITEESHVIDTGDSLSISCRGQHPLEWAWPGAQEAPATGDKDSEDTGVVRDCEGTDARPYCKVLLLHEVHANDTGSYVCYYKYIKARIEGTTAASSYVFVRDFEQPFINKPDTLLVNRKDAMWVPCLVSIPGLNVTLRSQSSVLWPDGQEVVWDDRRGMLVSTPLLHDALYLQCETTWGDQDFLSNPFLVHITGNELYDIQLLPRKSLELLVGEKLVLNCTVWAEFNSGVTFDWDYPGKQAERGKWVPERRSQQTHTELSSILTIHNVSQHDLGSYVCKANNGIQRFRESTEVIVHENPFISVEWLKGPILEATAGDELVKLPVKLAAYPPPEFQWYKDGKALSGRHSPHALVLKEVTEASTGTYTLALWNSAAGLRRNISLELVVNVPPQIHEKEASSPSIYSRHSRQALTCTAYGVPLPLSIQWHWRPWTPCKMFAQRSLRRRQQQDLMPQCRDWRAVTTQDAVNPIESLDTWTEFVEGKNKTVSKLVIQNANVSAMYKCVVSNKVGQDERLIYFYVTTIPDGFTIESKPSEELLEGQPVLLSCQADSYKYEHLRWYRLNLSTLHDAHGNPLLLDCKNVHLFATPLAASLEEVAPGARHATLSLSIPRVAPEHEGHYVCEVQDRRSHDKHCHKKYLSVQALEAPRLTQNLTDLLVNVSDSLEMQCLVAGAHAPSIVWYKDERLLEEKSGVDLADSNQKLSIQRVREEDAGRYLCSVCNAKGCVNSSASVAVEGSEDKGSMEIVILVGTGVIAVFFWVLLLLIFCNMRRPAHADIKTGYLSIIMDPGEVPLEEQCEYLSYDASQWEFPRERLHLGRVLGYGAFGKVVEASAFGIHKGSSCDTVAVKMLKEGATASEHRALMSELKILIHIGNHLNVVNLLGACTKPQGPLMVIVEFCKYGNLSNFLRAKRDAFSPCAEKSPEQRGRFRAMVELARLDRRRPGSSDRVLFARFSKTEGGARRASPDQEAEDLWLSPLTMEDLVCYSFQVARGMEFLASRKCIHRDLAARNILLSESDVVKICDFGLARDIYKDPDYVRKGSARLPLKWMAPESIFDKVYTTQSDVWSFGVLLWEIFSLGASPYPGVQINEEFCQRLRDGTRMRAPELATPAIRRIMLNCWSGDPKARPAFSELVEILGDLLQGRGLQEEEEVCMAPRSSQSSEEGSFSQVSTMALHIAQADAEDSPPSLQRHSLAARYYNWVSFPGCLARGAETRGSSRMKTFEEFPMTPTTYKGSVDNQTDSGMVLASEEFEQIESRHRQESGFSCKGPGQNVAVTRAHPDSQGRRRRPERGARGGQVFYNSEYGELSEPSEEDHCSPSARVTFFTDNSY

[8] = biological target: T3, Vascular endothelial growth factor receptor 1 (Homo sapiens, UniProt P17948); assay: Inhibition of recombinant human N-terminal GST-tagged VEGFR1 (K784 to I1338 residues) expressed in sf9 cells using Poly(Glu,Tyr) 4:1 as substrate after 60 mins in presence of [gamma33P]-ATP by scintillation counting method; summary of the method: as §4
T3 sequence (P17948 whole entry, the tested form may be a part): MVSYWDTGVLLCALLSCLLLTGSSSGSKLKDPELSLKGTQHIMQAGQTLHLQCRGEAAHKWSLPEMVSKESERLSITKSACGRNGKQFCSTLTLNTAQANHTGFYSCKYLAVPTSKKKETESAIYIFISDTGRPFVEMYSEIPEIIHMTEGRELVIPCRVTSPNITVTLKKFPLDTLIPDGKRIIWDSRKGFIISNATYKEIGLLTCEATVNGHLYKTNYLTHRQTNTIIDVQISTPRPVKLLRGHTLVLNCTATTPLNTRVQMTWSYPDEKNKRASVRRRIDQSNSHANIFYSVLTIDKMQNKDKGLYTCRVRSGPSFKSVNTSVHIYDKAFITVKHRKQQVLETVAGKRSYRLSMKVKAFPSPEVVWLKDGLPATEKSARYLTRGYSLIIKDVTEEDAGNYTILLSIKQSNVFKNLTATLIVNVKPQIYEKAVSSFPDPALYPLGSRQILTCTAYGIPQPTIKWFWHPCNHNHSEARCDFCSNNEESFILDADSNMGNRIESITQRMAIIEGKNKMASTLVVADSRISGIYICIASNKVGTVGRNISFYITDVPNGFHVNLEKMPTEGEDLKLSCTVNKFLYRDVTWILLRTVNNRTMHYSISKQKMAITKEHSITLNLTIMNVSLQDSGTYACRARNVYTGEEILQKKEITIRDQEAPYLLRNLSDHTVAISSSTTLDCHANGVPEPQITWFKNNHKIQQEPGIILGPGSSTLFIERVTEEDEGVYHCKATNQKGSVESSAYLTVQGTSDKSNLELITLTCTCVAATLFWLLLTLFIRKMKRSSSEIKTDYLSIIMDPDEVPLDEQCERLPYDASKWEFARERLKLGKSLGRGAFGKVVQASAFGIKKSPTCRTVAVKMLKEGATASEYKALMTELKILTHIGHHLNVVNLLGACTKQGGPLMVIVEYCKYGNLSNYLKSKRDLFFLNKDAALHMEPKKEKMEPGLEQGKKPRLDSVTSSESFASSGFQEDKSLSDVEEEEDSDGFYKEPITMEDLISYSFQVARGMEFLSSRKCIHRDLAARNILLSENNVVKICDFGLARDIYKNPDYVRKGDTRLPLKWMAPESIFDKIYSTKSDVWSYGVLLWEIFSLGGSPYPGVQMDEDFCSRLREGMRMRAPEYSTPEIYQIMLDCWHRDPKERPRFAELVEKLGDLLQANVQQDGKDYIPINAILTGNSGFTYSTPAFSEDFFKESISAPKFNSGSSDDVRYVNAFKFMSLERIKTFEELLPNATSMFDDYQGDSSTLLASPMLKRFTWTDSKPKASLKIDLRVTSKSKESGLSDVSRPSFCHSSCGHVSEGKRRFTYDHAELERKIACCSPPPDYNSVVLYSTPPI

PBMC = assay: Cytotoxicity against human PBMC assessed as reduction in cell viability after 24 hrs by MTT assay; assay type: cell-based; summary of the method: as §2
[9] = Selectivity index, ratio of IC50 for human PBMC to IC50 for human A549 cells; assay type: toxicity; details: PBMC versus A549 cells, read-out: Ratio IC50; summary of the method: as §3
[10] = biological target: T4, Vascular endothelial growth factor receptor 2 (Homo sapiens, UniProt P35968); assay: Inhibition of recombinant human N-terminal GST-tagged VEGFR2 (D807 to V1356 residues) expressed in sf9 cells assessed as equivalents of test compound required to show 50% inhibition using Poly(Glu,Tyr) 4:1 as substrate after 60 mins in presence of [gamma33P]-ATP by scintillation counting method; summary of the method: as §4
[11] = Selectivity index, ratio of IC50 for human PBMC to IC50 for human CCRF-CEM cells; assay type: toxicity; details: PBMC versus CCRF-CEM cells, read-out: Ratio IC50; summary of the method: as §3
[12] = biological target: T3, Vascular endothelial growth factor receptor 1; assay: Inhibition of recombinant human N-terminal GST-tagged VEGFR1 (K784 to I1338 residues) expressed in sf9 cells assessed as equivalents of test compound required to show 50% inhibition using Poly(Glu,Tyr) 4:1 as substrate after 60 mins in presence of [gamma33P]-ATP by scintillation counting method; summary of the method: as §4
[13] = biological target: T4, Vascular endothelial growth factor receptor 2; assay: Inhibition of recombinant human N-terminal GST-tagged VEGFR2 (D807 to V1356 residues) expressed in sf9 cells using Poly(Glu,Tyr) 4:1 as substrate after 60 mins in presence of [gamma33P]-ATP by scintillation counting method; summary of the method: as §4
Jurkat [14] = assay: Cytotoxicity against human Jurkat cells assessed as reduction in cell viability after 24 hrs by MTT assay; assay type: functional, cell-based; summary of the method: as §2
A549 [15] = assay: Cytotoxicity against human A549 cells assessed as reduction in cell viability after 24 hrs by MTT assay; assay type: functional, cell-based; details: A549, 24 h; summary of the method: as §2
[16] = biological target: T1, Tyrosine-protein kinase ABL2; assay: Inhibition of recombinant human N-terminal GST/His6-tagged ABL2 (M1 to P650 residues) expressed in sf9 cells using Poly(Glu,Tyr) 4:1 as substrate after 60 mins in presence of [gamma33P]-ATP by scintillation counting method; summary of the method: as §4
[17] = biological target: T5, Mast/stem cell growth factor receptor Kit (Homo sapiens, UniProt P10721); assay: Inhibition of recombinant human N-terminal GST/His6-tagged c-KIT (T544 to V976 residues) expressed in sf9 cells assessed as equivalents of test compound required to show 50% inhibition using Poly(Glu,Tyr) 4:1 as substrate after 60 mins in presence of [gamma33P]-ATP by scintillation counting method; summary of the method: as §4
T5 sequence (P10721 whole entry, the tested form may be a part): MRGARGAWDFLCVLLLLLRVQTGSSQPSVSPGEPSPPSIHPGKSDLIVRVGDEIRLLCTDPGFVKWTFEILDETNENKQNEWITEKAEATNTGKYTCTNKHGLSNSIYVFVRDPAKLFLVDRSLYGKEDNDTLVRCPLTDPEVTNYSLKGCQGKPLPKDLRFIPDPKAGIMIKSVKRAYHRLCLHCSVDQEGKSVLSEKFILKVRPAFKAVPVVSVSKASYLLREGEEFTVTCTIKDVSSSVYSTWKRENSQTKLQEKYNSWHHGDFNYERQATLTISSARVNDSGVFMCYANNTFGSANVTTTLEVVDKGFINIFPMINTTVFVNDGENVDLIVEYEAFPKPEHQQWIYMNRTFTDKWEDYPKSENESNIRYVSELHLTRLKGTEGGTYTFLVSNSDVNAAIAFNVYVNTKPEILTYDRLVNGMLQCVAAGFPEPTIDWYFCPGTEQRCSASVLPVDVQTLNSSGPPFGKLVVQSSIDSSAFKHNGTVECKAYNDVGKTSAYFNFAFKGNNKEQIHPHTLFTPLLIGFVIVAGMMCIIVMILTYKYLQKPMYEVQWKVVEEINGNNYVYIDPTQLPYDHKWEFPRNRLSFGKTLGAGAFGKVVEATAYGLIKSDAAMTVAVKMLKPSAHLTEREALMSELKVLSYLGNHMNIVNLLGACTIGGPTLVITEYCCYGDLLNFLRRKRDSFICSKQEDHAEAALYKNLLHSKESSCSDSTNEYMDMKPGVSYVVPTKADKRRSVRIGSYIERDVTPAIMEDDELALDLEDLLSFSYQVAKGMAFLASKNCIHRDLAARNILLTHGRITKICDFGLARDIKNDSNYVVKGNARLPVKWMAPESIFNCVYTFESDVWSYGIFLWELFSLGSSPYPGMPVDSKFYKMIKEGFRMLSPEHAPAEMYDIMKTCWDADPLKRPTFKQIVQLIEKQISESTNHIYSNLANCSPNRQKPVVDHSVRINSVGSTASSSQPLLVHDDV

[18] = biological target: T5, Mast/stem cell growth factor receptor Kit; assay: Inhibition of recombinant human N-terminal GST/His6-tagged c-KIT (T544 to V976 residues) expressed in sf9 cells using Poly(Glu,Tyr) 4:1 as substrate after 60 mins in presence of [gamma33P]-ATP by scintillation counting method; summary of the method: as §4
MIA PaCa-2 [19] = assay: Cytotoxicity against human MIAPaCa2 cells assessed as reduction in cell viability after 24 hrs by MTT assay; assay type: functional, cell-based; details: MIA PaCa-2, 24 h; summary of the method: as §2
CCRF-CEM [20] = assay: Cell cycle arrest in human CCRF-CEM cells at 100 nM after 24 hrs by propidium iodide staining based FACS analysis; assay type: functional
Summary of the method: (§5)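 Cells (1 × 10^6) seeded in 12-well plates and held overnight, then exposed to increasing concentrations of test compound or 100 nM axitinib (VEGFR-2 inhibition control) for 24 h at 37 °C, 5% CO2. Fixed in cold 70% ethanol, stained with propidium iodide for 30 min, DNA content read by flow cytometry on 10,000 gated events; three independent experiments, means ± SD.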

MIA PaCa-2 [21] = assay: Cell cycle arrest in human MIAPaCa2 cells at 100 nM after 24 hrs by propidium iodide staining based FACS analysis; assay type: functional; summary of the method: as §5
A549 [22] = assay: Cell cycle arrest in human A549 cells at 100 nM after 24 hrs by propidium iodide staining based FACS analysis; assay type: functional; summary of the method: as §5
ADR5000 cell line [23] = assay: Cell cycle arrest in human CEM/ADR5000 cells at 100 nM after 24 hrs by propidium iodide staining based FACS analysis; assay type: functional; summary of the method: as §5
Jurkat [24] = assay: Cell cycle arrest in human Jurkat cells at 100 nM after 24 hrs by propidium iodide staining based FACS analysis; assay type: functional; summary of the method: as §5
[25] = biological target: T2, Vascular endothelial growth factor receptor 3; assay: Inhibition of recombinant human N-terminal GST/His6-tagged VEGFR3 (N799 to R1298 residues) expressed in sf9 cells assessed as equivalents of test compound required to show 50% inhibition using Poly(Glu,Tyr) 4:1 as substrate after 60 mins in presence of [gamma33P]-ATP by scintillation counting method; summary of the method: as §4
MIA PaCa-2 [26] = assay: Cell cycle arrest in human MIAPaCa2 cells assessed as accumulation at sub-G1 phase after 24 hrs by propidium iodide staining based FACS analysis; assay type: functional; summary of the method: as §1
MIA PaCa-2 [27] = assay: Cell cycle arrest in human MIAPaCa2 cells assessed as accumulation at S phase at 1 nM after 24 hrs by propidium iodide staining based FACS analysis; assay type: functional; summary of the method: as §1
Jurkat [28] = assay: Cell cycle arrest in human Jurkat cells assessed as accumulation at sub-G1 phase after 24 hrs by propidium iodide staining based FACS analysis; assay type: functional; summary of the method: as §1
A549 [29] = assay: Cell cycle arrest in human A549 cells assessed as accumulation at sub-G1 phase after 24 hrs by propidium iodide staining based FACS analysis; assay type: functional; summary of the method: as §1
ADR5000 cell line [30] = assay: Cell cycle arrest in human CEM/ADR5000 cells assessed as accumulation at sub-G1 phase after 24 hrs by propidium iodide staining based FACS analysis; assay type: functional; summary of the method: as §1
[31] = Selectivity index, ratio of IC50 for human PBMC to IC50 for human MIAPaCa2 cells; assay type: toxicity; details: PBMC versus MIAPaCa2 cells, read-out: Ratio IC50; summary of the method: as §3
[32] = Selectivity index, ratio of IC50 for human PBMC to IC50 for human CEM/ADR5000 cells; assay type: toxicity; details: PBMC versus CEM/ADR5000 cells, read-out: Ratio IC50; summary of the method: as §3
CCRF-CEM [33] = assay: Cell cycle arrest in human CCRF-CEM cells assessed as accumulation at sub-G1 phase after 24 hrs by propidium iodide staining based FACS analysis; assay type: functional; summary of the method: as §1

SMILES	IC50 (CCRF-CEM [2]) [nM]	IC50 (ADR5000 cell line [4]) [nM]	selectivity ratio [5]	Activity [6] [equiv]	IC50 [7] [µM]	IC50 [8] [nM]	IC50 (PBMC) [nM]	selectivity ratio [9]	Activity [10] [equiv]	selectivity ratio [11]	Activity [12] [equiv]	IC50 [13] [nM]	IC50 (Jurkat [14]) [nM]	IC50 (A549 [15]) [nM]	IC50 [16] [nM]	Activity [17] [equiv]	IC50 [18] [µM]	IC50 (MIA PaCa-2 [19]) [nM]	also measured
C[C@@H]1CN(C(=O)CCCC(=O)N2C[C@@H](C)c3c2cc(O)c2ccccc32)c2cc(O)c3ccccc3c21	182	> 10000	> 121	360	> 10	2100	> 80000	> 120	143	> 439	511	330	660	663	540	643	8.3	> 10000	Activity (MIA PaCa-2 [1]): inactive; viability at 24 h, 80 µM [3]: 80%
CNC(=O)c1ccccc1Sc1ccc2c(/C=C/c3ccccn3)n[nH]c2c1	–	–	–	–	–	–	–	–	–	–	–	–	–	–	–	–	–	–	Activity (CCRF-CEM [20]): Active; Activity (MIA PaCa-2 [21]): Active; Activity (A549 [22]): Active; Activity (ADR5000 cell line [23]): Active; Activity (Jurkat [24]): Active
O=C(CCCC(=O)N1C[C@@H](CCl)c2c1cc(O)c1ccccc21)N1C[C@@H](CCl)c2c1cc(O)c1ccccc21	0.9	6.9	1430	457	4.2	1270	2000	741	230	2220	283	530	1.4	2.7	685	233	3	14.1	Activity [25]: 894 equiv; inhibition [7]: Dose-dependent effect; Activity (MIA PaCa-2 [26]): Dose-dependent effect; inhibition [8]: Dose-dependent effect; Activity (MIA PaCa-2 [27]): Active; Activity (Jurkat [28]): Dose-dependent effect; Activity (A549 [29]): Dose-dependent effect; Activity (ADR5000 cell line [30]): Dose-dependent effect; selectivity ratio [31]: 142; inhibition [13]: Dose-dependent effect; selectivity ratio [32]: 290; Activity (CCRF-CEM [33]): Dose-dependent effect; inhibition [16]: Dose-dependent effect; inhibition [18]: Dose-dependent effect
